Assay results taken from ChEMBL document CHEMBL1955770, “Inhibition of S/G2 phase CDK4 reduces mitotic fidelity” (J Biol Chem, 2006).

What was measured:
[1] = target: RAC-alpha serine/threonine-protein kinase (Homo sapiens) (UniProt P31749); assay: Inhibition of AKT1 at 1 uM
Outline: (§1)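 Competition binding screen across a kinase panel with compound at 1 μM. Read-out is % competition. Kinases not hit at this concentration were scored '<50'. No Kd was determined for hits.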

[2] = target: 5'-AMP-activated protein kinase catalytic subunit alpha-1 (Homo sapiens) (UniProt Q13131); assay: Inhibition of AMPK-alpha1 at 1 uM; outline: as §1
[3] = target: BMP-2-inducible protein kinase (Homo sapiens) (UniProt Q9NSY1); assay: Inhibition of BIKE at 1 uM; outline: as §1
[4] = target: Cytoplasmic tyrosine-protein kinase BMX (Homo sapiens) (UniProt P51813); assay: Inhibition of BMX at 1 uM; outline: as §1
[5] = system: Serine/threonine-protein kinase B-raf (Homo sapiens), P15056 [V600E]; assay: Inhibition of BRAF(V600E) at 1 uM; outline: as §1
[6] = target: Tyrosine-protein kinase BTK (Homo sapiens) (UniProt Q06187); assay: Inhibition of BTK at 1 uM; outline: as §1
[7] = target: Calcium/calmodulin-dependent protein kinase type 1D (Homo sapiens) (UniProt Q8IU85); assay: Inhibition of CAMK1D at 1 uM; outline: as §1
[8] = target: Calcium/calmodulin-dependent protein kinase kinase 2 (Homo sapiens) (UniProt Q96RR4); assay: Inhibition of CAMKK2 at 1 uM
[9] = target: Dual specificity protein kinase CLK3 (Homo sapiens) (UniProt P49761); assay: Inhibition of CLK3 at 1 uM
[10] = target: Casein kinase I isoform gamma-1 (Homo sapiens) (UniProt Q9HCP0); assay: Inhibition of CSNK1G1 at 1 uM
[11] = target: Casein kinase I isoform gamma-2 (Homo sapiens) (UniProt P78368); assay: Inhibition of CSNK1G2 at 1 uM
[12] = target: Death-associated protein kinase 2 (Homo sapiens) (UniProt Q9UIK4); assay: Inhibition of DAPK2 at 1 uM
[13] = target: Ephrin type-A receptor 6 (Homo sapiens) (UniProt Q9UF33); assay: Inhibition of EPHA6 at 1 uM
[14] = target: Ephrin type-A receptor 8 (Homo sapiens) (UniProt P29322); assay: Inhibition of EPHA8 at 1 uM
[15] = target: Receptor tyrosine-protein kinase erbB-2 (Homo sapiens) (UniProt P04626); assay: Inhibition of ERBB2 at 1 uM
[16] = target: Mitogen-activated protein kinase 1 (Homo sapiens) (UniProt P28482); assay: Inhibition of ERK2 at 1 uM
[17] = target: Tyrosine-protein kinase Fer (Homo sapiens) (UniProt P16591); assay: Inhibition of FER at 1 uM
[18] = target: Tyrosine-protein kinase Fes/Fps (Homo sapiens) (UniProt P07332); assay: Inhibition of FES at 1 uM
[19] = target: Fibroblast growth factor receptor 2 (Homo sapiens) (UniProt P21802); assay: Inhibition of FGFR2 at 1 uM
[20] = target: Fibroblast growth factor receptor 3 (Homo sapiens) (UniProt P22607); assay: Inhibition of FGFR3 at 1 uM
[21] = target: Receptor-type tyrosine-protein kinase FLT3 (Homo sapiens) (UniProt P36888); assay: Inhibition of FLT3 at 1 uM
[22] = target: Vascular endothelial growth factor receptor 3 (Homo sapiens) (UniProt P35916); assay: Inhibition of FLT4 at 1 uM
[23] = target: Tyrosine-protein kinase Fyn (Homo sapiens) (UniProt P06241); assay: Inhibition of FYN at 1 uM
[24] = target: Tyrosine-protein kinase ITK/TSK (Homo sapiens) (UniProt Q08881); assay: Inhibition of ITK at 1 uM
[25] = target: Mast/stem cell growth factor receptor Kit (Homo sapiens) (UniProt P10721); assay: Inhibition of KIT at 1 uM
[26] = target: Tyrosine-protein kinase Lck (Homo sapiens, UniProt P06239); assay: Inhibition of LCK at 1 uM
[27] = target: Leukocyte tyrosine kinase receptor (Homo sapiens) (UniProt P29376); assay: Inhibition of LTK at 1 uM
[28] = target: MAP kinase-interacting serine/threonine-protein kinase 2 (Homo sapiens) (UniProt Q9HBH9); assay: Inhibition of MKNK2 at 1 uM
[29] = target: Myosin light chain kinase 2, skeletal/cardiac muscle (Homo sapiens) (UniProt Q9H1R3); assay: Inhibition of MYLK2 at 1 uM
[30] = target: Serine/threonine-protein kinase PAK 3 (Homo sapiens) (UniProt O75914); assay: Inhibition of PAK3 at 1 uM
[31] = target: Serine/threonine-protein kinase PAK 6 (Homo sapiens) (UniProt Q9NQU5); assay: Inhibition of PAK6 at 1 uM
[32] = target: Cyclin-dependent kinase 16 (Homo sapiens) (UniProt Q00536); assay: Inhibition of PCTK1 at 1 uM
[33] = target: Serine/threonine-protein kinase pim-2 (Homo sapiens) (UniProt Q9P1W9); assay: Inhibition of PIM2 at 1 uM
[34] = target: Membrane-associated tyrosine- and threonine-specific cdc2-inhibitory kinase (Homo sapiens) (UniProt Q99640); assay: Inhibition of PKMYT1 at 1 uM
[35] = target: Protein-tyrosine kinase 6 (Homo sapiens) (UniProt Q13882); assay: Inhibition of PTK6 at 1 uM
[36] = target: RAF proto-oncogene serine/threonine-protein kinase (Homo sapiens) (UniProt P04049); assay: Inhibition of RAF1 at 1 uM
[37] = target: Receptor-interacting serine/threonine-protein kinase 2 (Homo sapiens) (UniProt O43353); assay: Inhibition of RIPK2 at 1 uM
[38] = target: Proto-oncogene tyrosine-protein kinase ROS (Homo sapiens) (UniProt P08922); assay: Inhibition of ROS1 at 1 uM
[39] = target: Ribosomal protein S6 kinase alpha-5 (Homo sapiens) (UniProt O75582); assay: Inhibition of RPS6KA5 Kin.Dom.1 at 1 uM
[40] = target: Serine/threonine-protein kinase STK11 (Homo sapiens) (UniProt Q15831); assay: Inhibition of STK11 at 1 uM
[41] = target: Serine/threonine-protein kinase 16 (Homo sapiens) (UniProt O75716); assay: Inhibition of STK16 at 1 uM
[42] = target: Serine/threonine-protein kinase 17A (Homo sapiens) (UniProt Q9UEE5); assay: Inhibition of STK17A at 1 uM
[43] = target: Serine/threonine-protein kinase 36 (Homo sapiens) (UniProt Q9NRP7); assay: Inhibition of STK36 at 1 uM
[44] = target: Tyrosine-protein kinase TXK (Homo sapiens) (UniProt P42681); assay: Inhibition of TXK at 1 uM
[45] = target: Serine/threonine-protein kinase ULK3 (Mus musculus) (UniProt Q3U3Q1); assay: Inhibition of mouse ULK3 at 1 uM
[46] = target: cAMP-dependent protein kinase catalytic subunit alpha (Homo sapiens) (UniProt P17612); assay: Inhibition of PKA catalytic subunit alpha at 1 uM

Chain of Casein kinase I isoform gamma-2 (Homo sapiens) (P78368 whole entry, looked up, canonical isoform): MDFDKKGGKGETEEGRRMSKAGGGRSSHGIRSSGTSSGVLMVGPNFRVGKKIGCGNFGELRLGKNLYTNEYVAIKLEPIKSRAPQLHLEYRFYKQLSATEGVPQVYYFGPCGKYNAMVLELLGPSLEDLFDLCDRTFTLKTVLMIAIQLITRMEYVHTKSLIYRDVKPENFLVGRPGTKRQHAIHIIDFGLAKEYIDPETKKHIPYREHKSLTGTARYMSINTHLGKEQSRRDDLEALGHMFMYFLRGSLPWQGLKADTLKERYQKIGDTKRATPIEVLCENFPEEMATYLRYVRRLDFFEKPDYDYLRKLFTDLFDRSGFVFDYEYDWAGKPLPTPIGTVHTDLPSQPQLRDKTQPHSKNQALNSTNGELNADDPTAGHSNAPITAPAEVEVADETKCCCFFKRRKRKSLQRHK
Chain of Calcium/calmodulin-dependent protein kinase type 1D (Homo sapiens) (Q8IU85 whole entry, looked up): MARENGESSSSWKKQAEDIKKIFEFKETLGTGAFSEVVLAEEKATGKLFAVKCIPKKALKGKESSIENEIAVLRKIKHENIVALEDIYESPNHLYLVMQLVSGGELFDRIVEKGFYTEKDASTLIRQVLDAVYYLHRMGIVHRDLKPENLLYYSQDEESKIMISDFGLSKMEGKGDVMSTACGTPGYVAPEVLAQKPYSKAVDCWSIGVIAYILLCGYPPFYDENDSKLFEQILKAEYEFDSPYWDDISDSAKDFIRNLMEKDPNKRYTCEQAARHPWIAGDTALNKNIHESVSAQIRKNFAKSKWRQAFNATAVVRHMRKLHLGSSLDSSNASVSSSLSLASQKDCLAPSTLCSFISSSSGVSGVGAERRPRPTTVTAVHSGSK
Chain of Ribosomal protein S6 kinase alpha-5 (Homo sapiens) (O75582 whole entry, looked up): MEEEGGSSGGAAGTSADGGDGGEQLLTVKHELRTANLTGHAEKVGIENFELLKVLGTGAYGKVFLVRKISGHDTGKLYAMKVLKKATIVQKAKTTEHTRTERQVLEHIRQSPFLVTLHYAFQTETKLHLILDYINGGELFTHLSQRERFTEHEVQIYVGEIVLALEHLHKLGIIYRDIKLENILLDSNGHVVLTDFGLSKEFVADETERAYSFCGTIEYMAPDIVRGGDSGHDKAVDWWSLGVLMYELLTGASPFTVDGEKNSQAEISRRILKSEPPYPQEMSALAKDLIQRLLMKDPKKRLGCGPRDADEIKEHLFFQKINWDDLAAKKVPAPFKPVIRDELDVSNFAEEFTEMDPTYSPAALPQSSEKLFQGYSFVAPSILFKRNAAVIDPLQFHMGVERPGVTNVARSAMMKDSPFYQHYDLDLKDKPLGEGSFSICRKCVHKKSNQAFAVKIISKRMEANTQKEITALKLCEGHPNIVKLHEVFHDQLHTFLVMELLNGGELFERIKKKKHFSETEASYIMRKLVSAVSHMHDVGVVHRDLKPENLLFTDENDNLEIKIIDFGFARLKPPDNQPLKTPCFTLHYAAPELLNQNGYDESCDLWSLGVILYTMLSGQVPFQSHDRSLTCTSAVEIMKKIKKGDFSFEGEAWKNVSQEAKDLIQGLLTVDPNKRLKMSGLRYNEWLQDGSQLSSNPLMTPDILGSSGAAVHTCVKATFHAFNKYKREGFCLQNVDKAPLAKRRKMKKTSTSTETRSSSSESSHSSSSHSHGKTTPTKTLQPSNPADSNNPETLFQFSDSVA
Chain of Serine/threonine-protein kinase 16 (Homo sapiens) (O75716 whole entry): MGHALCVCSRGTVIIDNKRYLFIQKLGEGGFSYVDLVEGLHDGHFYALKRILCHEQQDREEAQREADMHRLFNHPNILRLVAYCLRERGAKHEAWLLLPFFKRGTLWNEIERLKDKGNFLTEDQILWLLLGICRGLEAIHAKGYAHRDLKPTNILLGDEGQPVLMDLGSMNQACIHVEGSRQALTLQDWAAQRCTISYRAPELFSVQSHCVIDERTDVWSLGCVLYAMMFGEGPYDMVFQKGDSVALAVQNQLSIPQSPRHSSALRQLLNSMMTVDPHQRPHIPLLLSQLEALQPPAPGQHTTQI
Chain of MAP kinase-interacting serine/threonine-protein kinase 2 (Homo sapiens) (Q9HBH9 whole entry, looked up): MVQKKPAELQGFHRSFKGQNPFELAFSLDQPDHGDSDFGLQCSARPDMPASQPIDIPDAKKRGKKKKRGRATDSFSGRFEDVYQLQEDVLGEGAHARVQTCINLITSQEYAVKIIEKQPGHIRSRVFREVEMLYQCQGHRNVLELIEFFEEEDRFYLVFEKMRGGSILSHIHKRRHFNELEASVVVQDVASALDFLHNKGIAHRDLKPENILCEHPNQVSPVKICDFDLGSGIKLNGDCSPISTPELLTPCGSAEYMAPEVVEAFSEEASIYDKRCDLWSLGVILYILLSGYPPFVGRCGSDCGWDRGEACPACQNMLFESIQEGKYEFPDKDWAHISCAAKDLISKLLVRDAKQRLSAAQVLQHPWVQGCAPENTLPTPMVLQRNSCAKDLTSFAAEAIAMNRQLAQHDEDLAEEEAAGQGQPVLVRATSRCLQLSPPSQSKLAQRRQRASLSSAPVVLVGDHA
Chain of Dual specificity protein kinase CLK3 (Homo sapiens) (P49761 whole entry, looked up, canonical isoform): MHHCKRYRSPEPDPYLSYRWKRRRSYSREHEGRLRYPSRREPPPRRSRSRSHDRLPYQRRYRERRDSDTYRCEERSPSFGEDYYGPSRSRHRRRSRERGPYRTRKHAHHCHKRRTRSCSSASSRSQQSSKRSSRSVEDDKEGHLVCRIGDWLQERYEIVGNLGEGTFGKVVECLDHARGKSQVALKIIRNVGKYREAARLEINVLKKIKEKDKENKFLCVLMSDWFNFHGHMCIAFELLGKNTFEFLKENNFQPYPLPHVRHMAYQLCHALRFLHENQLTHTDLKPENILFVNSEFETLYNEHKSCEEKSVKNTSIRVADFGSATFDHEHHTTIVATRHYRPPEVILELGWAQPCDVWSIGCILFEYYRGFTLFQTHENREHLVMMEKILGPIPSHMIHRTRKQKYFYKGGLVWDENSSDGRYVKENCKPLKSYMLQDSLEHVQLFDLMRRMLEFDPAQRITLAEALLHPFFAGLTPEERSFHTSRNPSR
Chain of Tyrosine-protein kinase Fer (Homo sapiens) (P16591 whole entry, looked up): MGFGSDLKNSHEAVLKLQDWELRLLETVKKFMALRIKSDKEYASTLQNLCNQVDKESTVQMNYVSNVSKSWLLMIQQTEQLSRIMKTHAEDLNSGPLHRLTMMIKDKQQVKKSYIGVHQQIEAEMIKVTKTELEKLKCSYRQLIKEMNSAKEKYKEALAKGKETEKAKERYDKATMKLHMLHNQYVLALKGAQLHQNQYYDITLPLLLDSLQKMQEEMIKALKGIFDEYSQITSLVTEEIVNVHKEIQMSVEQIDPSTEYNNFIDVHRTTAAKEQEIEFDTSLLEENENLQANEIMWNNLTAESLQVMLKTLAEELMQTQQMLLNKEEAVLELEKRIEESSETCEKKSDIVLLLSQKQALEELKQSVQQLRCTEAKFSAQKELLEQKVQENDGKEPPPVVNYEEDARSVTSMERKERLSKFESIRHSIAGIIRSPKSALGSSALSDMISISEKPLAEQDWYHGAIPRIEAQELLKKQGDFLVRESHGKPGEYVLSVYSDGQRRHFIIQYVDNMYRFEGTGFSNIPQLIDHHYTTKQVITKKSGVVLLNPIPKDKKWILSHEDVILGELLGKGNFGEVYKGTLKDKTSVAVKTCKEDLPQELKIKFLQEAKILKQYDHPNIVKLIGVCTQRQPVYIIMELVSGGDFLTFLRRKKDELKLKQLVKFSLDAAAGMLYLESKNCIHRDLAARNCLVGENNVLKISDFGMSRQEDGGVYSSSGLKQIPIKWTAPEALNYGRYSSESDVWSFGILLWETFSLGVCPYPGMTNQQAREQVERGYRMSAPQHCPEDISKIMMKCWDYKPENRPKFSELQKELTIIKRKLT
Chain of Tyrosine-protein kinase BTK (Homo sapiens) (Q06187 whole entry): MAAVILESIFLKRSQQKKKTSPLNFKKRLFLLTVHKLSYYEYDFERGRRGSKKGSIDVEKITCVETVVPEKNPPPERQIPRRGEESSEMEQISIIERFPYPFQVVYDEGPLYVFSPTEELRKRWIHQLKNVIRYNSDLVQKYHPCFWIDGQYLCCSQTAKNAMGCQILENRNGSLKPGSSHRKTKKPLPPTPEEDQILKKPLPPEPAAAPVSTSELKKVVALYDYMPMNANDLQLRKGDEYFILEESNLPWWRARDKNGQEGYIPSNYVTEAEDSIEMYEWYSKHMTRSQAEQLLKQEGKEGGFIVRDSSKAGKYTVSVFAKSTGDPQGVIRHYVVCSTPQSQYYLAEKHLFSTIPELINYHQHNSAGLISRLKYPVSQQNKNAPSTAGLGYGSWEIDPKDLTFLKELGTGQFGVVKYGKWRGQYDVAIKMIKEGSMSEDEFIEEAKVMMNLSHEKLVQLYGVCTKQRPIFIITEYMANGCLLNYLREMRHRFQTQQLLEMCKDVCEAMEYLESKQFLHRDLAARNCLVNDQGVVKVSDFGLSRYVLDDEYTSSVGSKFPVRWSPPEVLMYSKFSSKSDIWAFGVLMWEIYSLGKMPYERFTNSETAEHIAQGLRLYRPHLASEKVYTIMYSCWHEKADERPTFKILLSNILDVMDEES
Chain of Tyrosine-protein kinase Lck (P06239 2-509 limits assumed): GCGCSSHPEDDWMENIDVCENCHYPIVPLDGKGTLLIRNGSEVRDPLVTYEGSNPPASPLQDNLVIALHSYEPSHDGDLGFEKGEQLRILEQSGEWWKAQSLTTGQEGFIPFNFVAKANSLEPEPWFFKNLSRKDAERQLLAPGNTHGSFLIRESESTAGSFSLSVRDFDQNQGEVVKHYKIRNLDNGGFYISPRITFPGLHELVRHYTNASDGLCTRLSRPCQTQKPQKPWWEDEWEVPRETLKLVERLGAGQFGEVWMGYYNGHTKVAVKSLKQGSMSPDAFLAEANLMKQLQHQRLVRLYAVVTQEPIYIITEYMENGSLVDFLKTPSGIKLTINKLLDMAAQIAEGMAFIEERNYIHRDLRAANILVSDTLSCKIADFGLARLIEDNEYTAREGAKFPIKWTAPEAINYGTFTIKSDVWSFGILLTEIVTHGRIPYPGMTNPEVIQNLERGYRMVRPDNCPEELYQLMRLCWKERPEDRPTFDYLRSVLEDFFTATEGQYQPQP

CN1CCN(c2ccc(Nc3nc(N)c(C(=O)c4ccc5c(c4)OCCO5)s3)cc2)CC1 showed an inhibition [1] of under 50%, an inhibition [2] of under 50% and an inhibition [3] of under 50%. The inhibition [4] was under 50%, the inhibition [5] was under 50% and the inhibition [6] was under 50%. It also gave an inhibition [7] of under 50%, an inhibition [8] of under 50% and an inhibition [9] of 89%. It also gave an inhibition [10] of 98%, an inhibition [11] of 99% and an inhibition [12] of under 50%. For the same molecule, the inhibition [13] was under 50%, the inhibition [14] was under 50% and the inhibition [15] was under 50%. It also gave an inhibition [16] of under 50%, an inhibition [17] of under 50% and an inhibition [18] of under 50%. The inhibition [19] was under 50%, the inhibition [20] was under 50% and the inhibition [21] was under 50%. For the same molecule, the inhibition [22] was under 50%, the inhibition [23] was under 50% and the inhibition [24] was under 50%. It also gave an inhibition [25] of under 50%, an inhibition [26] of under 50% and an inhibition [27] of under 50%. It also gave an inhibition [28] of under 50%, an inhibition [29] of under 50% and an inhibition [30] of under 50%. The inhibition [31] was under 50%, the inhibition [32] was 99% and the inhibition [33] was under 50%. It also gave an inhibition [34] of under 50%, an inhibition [35] of under 50% and an inhibition [36] of under 50%. It also gave an inhibition [37] of under 50%, an inhibition [38] of under 50% and an inhibition [39] of under 50%. It also gave an inhibition [40] of under 50%, an inhibition [41] of 87% and an inhibition [42] of 89%. It also gave an inhibition [43] of 86%, an inhibition [44] of under 50% and an inhibition [45] of under 50%. It also gave an inhibition [46] of under 50%.
